High-throughput results as filed in PubChem.
Only some compounds are listed: those with a hit (about 2.9% of all), similar ones and a draw of the others.
HTRA1 inhibitor = blocks human HTRA1 serine peptidase | Q92743 | recombinant HTRA1, FP-rhodamine activity-based probe, fluorescence polarization | inhibition, % at 5.96 µM | 340,000 tested, 0.5% active | AID 504803; in the data active = inhibition above about 36%;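 note: 0% = enzyme with DMSO and 100% = wells lacking enzyme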
TCR-CD3 inh = human TCR-CD3 binding inhibition; TAMRA-labeled TCR probe fluorescence, biochemical; 360,000 tested, 0.37% active; inhibition, % at 9.4 µM; in the data active = inhibition above about 19%;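 note: recombinant mutant TCR 2C K166C tagged with TAMRA read by polarization; 0% = receptor in buffer alone and 100% = receptor with positive control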
SIAE primary = inhibitors of human sialic acid acetylesterase SIAE; Q9HAT2; SIAE FP-Rh probe binding, fluorescence polarization; AID 1053197; inhibition, % at 9.66 µM; 370,000 tested, 0.69% active;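 active = inhibition above a cutoff: mean of compounds within the control limits plus 3 SD of those, cut at about 17% in these data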;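 note: 0% = plate median of compound wells and 100% = probe without SIAE protein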
ATG4B inh = blocks human ATG4B protease cleavage of LC3 substrate; Q9Y4P1; ATG4B cleavage of LC3-PLA2, NBD-HPC fluorescence, 1 h; inhibition, % at 8.33 µM; 340,000 tested, 0.51% active; AID 504462; in the data active = inhibition above about 40%
ABHD4 inh = ABHD4 (mouse) inhibition, primary FP screen; Q8VD66; purified mABHD4, FP-Rh probe fluorescence polarization; inhibition, % at 8.92 µM; 370,000 tested, 0.54% active; AID 720543;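 active = inhibition exceeding the mean over every tested compound plus 3 SD, cut at about 30% in these data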;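 note: 0% = plate median of compound wells and 100% = S159A mutant with DMSO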
Target sequence (Q8VD66 whole entry, looked up): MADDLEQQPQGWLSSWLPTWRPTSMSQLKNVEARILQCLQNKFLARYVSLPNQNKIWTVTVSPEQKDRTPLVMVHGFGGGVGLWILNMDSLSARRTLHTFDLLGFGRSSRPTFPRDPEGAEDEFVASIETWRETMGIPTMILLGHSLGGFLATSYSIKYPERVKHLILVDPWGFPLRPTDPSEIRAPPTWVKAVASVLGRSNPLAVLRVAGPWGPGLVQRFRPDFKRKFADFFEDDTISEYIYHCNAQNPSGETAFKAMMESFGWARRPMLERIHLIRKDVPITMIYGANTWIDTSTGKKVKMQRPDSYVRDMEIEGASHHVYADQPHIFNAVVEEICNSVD
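Doses – 8.92 µM, single dose · Material – wild-type mouse ABHD4 protein · Replication – single well per compound (singlicate) · Measure – percent inhibition of probe binding, normalized to plate controls · Schedule – 45 min compound pre-incubation plus 60 min probe step, 25 °C · Detection – fluorescence polarization with parallel and perpendicular emission, 525/598 nm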
PRMT1 inh = blocks human protein arginine methyltransferase 1; Q99873; recombinant PRMT1, activity-based probe fluorescence polarization; inhibition, % at 2.79 µM; 370,000 tested, 1.3% active; AID 652257;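 active = inhibition above about 21% made by adding two undisclosed values, limit read from the data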
ABHD4 confirm = confirmation of mouse ABHD4 inhibitors; 1,800 tested, 55% active; shares compounds with ABHD4 inh; purified mABHD4, FP-Rh probe fluorescence polarization; inhibition, % at 8.92 µM;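 active = mean inhibition across replicates above the hit cutoff set in the primary screen, cut at about 30% in these data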;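 note: 0% = wild-type ABHD4 with DMSO and 100% = catalytically dead S159A mutant with DMSO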
SIAE confirm = confirmation of human SIAE inhibitors; SIAE FP-Rh activity-based probe, fluorescence polarization; inhibition, % at 9.66 µM; 2,300 tested, 13% active; shares compounds with SIAE primary;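 active = mean inhibition of the replicates above the hit cutoff set in the primary screen, cut at about 17% in these data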;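 note: 0% = SIAE with DMSO and probe and 100% = probe without SIAE; inhibitors lower polarization as more probe stays unbound to SIAE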
An asterisk follows results filed as active; · = no result given.

SMILES	HTRA1 inhibitor	TCR-CD3 inh	SIAE primary	ATG4B inh	ABHD4 inh	PRMT1 inh	SIAE confirm	others
OC1(Cc2ccccc2)CCN(c2ncnc3sccc23)CC1	·	·	-3	·	2	-1	·
CCOC(=O)/C(=N/Nc1ccc(OC)cc1)Sc1nnc(CCc2ccccc2)n1-c1ccccc1	-3	2	17*	7	-3	4	2
O=C(COC(=O)c1ccc(O)cc1O)Nc1ccc2ccccc2c1	-27	-2	-28	-19	-19	5	·
O=C(Nc1ccc([N+](=O)[O-])cc1)Nc1ccc(N2CCOCC2)c2nonc12	2	3	19*	4	0	-9	11
Cc1ccc(NC(=O)N2CCC(c3nc4ccc(Cl)cc4[nH]3)CC2)cc1F	·	·	-6	·	-12	-4	·
Cc1cc(C)c2c(c1)/C(=N/NC(=S)Nc1ccc(F)cc1)CCC2	3	6	20*	-7	12	-2	4
O=[N+]([O-])c1cccc(C=NNc2ccc3ccccc3n2)c1O	23	-1	17*	-3	37*	0	3	ABHD4 confirm=37*
CC(=O)Nc1sc(N)nc1-c1ccccc1	4	3	3	-3	0	-3	·
Cc1ccc(NC(=O)[C@@H]2CCCN2S(=O)(=O)c2cccc3cccnc23)c(C)c1	·	·	-4	·	0	0	·
Cc1ccc(C2Nc3cccc4cccc(c34)N2)s1	14	5	27*	3	8	6	13
CCCc1nc(SCC(=O)NC2CC2)c2c(C)c(C)sc2n1	7	2	-6	3	5	2	·
CCCCCCCCN1C(=O)[C@@H](CC(=O)NCCCOC)C[C@@]2(C(=O)OC)C1=C[C@H](COCc1ccccc1)O[C@@H]2C	·	·	-2	·	-4	-1	·
CC(c1cc(F)ccc1O)c1c[nH]c2ccccc12 (configuration not stated)	·	·	2	·	-21	1	·
CCCN(CCC)Cc1c(C(=O)N/N=C/c2ccco2)nnn1-c1nonc1N	-19	-3	17*	-3	2	-7	5
COc1ccc(C=CC(=O)c2ccc(OCc3ccccc3)c(OC)c2)cc1OC	-22	4	-11	·	-20	6	·
Cc1ccccc1CN1CCCCC(NC(=O)c2ccc(F)c(F)c2)C1=O (configuration not stated)	·	·	-1	·	-2	-3	·
COc1cc(/C=N/NC(=O)C(Cc2c[nH]c3ccccc23)NC(=O)OCC(C)C)cc([N+](=O)[O-])c1O (configuration not stated)	27	-2	55*	0	36*	10	44*	ABHD4 confirm=49*
CCOC(=O)N1CCN(c2cc(C)nc3nc(C)nn23)CC1	2	-11	-5	-2	-6	-6	·
O=C(CCn1c2c(c3ccccc31)CCCC2)NNC(=O)c1cccc([N+](=O)[O-])c1	-1	11	18*	23	6	-1	7
N=c1n(CCN2CCOCC2)c2ccccc2n1CC(=O)c1ccc(Cl)c(Cl)c1	-13	2	19*	-2	-6	2	3
O=C(Nc1ncc([N+](=O)[O-])s1)c1cccc([N+](=O)[O-])c1	1	-5	-3	3	5	3	·
COc1ccc(CNc2ncnc3c2[nH]c2cc(OC)c(OC)cc23)cc1	14	0	37*	-7	32*	-1	24*	ABHD4 confirm=70*
C/C(=N/Nc1ccc(C(=O)O)cc1)c1ccc2c(c1)Nc1ccccc1S2	23	7	17*	29	56*	13	28*	ABHD4 confirm=81*
COc1ccc(Oc2nc(-c3ccccc3)ncc2C(=O)O)cc1	11	-8	-2	-1	-2	-2	·
C(=C\c1ccccc1)/C=N/Nc1nc2ccccc2[nH]1	32	-1	22*	-14	32*	-1	18*	ABHD4 confirm=33*
SMILES	HTRA1 inhibitor	TCR-CD3 inh	SIAE primary	ATG4B inh	ABHD4 inh	PRMT1 inh	SIAE confirm	others
CCOC(=O)CC[C@H]1CC[C@]2(CCCN(S(=O)(=O)c3ccccc3)C2)O1	·	·	0	·	-1	2	·
Cc1ccccc1Cn1cc(NC(=O)c2nn(C)cc2Cl)cn1	-6	-1	-1	4	-1	1	·
CN(CCOC(=O)c1cc2ccccc2o1)C1CN(Cc2cn(Cc3ccccc3Cl)nn2)S(=O)(=O)C1 (configuration not stated)	·	·	10	·	-6	4	·
CC[n+]1ccc(C[n+]2ccccc2)c2ccccc21	-4	-2	20*	39	6	2	22*
COc1cc(/C=N/Nc2ccc(C(F)(F)F)cn2)cc(OC)c1O	11	1	18*	-8	17	4	8
CCCCCCCCN1C(=O)[C@@H](CC(=O)N2CCOCC2)C[C@@]2(C(=O)OC)C1=C[C@H](C1CCCC1)O[C@@H]2C	·	4	7	·	0	-1	·
COC(=O)Oc1ccc(/C=N/NC(=O)CN(c2ccccc2Br)S(C)(=O)=O)cc1OC	8	-1	22*	-16	-1	-2	15
S=C(NNC(=S)Nc1ccc(Cl)cc1)NNc1ccccc1	22	-1	8	·	4	0	·
O=C(Nc1nc(-c2ccccc2)cs1)c1cccc([N+](=O)[O-])c1	-28	7	19*	-2	-17	-2	-65
CCOc1ccc(CNC(=O)c2cccc(NC(=O)C3=C(C)OCCS3)c2)cc1	-10	3	1	-8	3	4	·
CCC(=O)N1CCc2cc(Br)c(S(=O)(=O)N3CCCC(C(=O)NC(C)(C)C)C3)cc21 (configuration not stated)	·	·	-4	·	4	1	·
CCCc1n[nH]c2c1C(=O)C(C(=O)OC)C(C)(C)C2 (configuration not stated)	7	-4	0	-1	5	1	·
Nc1ccc2nc(-c3ccc(-c4nc5ccc(N)cc5[nH]4)cc3)[nH]c2c1	·	-13	17*	-13	-19	-1	26*
COc1cc(C(=O)Nc2scc(-c3ccc(Br)cc3)c2C(=O)O)cc(OC)c1OC	-1	-1	23*	34	-37	-6	31*
CC(C)[C@H](NC(=O)C1CC1)C(=O)N1CCC[C@H]1C(=O)NCCc1ccccc1Cl	·	2	3	·	6	-1	·
COc1cc(CNc2ncnc3c2ncn3[C@H]2CN(Cc3ccc(Cl)cc3)C[C@@H](CO)O2)cc(OC)c1OC	·	-5	19*	·	-3	2	-4
COc1ccc(S[C@]2(C(=O)N3CCN(c4ncccn4)CC3)CC(=O)N[C@@H]2c2ccc(OC)cc2)cc1	·	·	-4	·	1	8	·
